{"source": "paper PMC4264455", "about": "(British Journal of Cancer, 2014)", "key": {"[1]": {"system": "CDK4", "conditions": "ref Squires et al, 2009; cited from earlier work"}, "[2]": {"system": "markers of CDK activity in tumour biopsies", "experiment": "Pharmacodynamic analysis of tumour biopsies", "format": "in vivo, human", "conditions": "three patients at RP2D, pre-dose vs 24 h after end of infusion", "procedure,_shortened": "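Tumour biopsies were taken at 27.0 mg m−2, before dosing and 24 h after the end of a 1-h IV infusion. Samples were immunostained for PCNA, phospho-NPM and Ki67. Read-out was the estimated percentage of positively stained tumour cells.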"}, "[3]": {"system": "QTc intervals", "experiment": "ECG analysis", "format": "in vivo, human", "procedure,_shortened": "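After dose level 1, patients with QTc ⩾460 ms at baseline, congenital long QT or QT-affecting medication were excluded. 12-lead ECGs were taken immediately before and after each infusion on days 1, 4, 8 and 11 of cycle 1, with a confirmatory ECG within 48 h of any abnormality. QT was machine-recorded with Bazett correction. At 27.0 mg m−2, 24-h ambulatory ECG started immediately after the cycle 1 infusion. An independent cardiologist reviewed all tracings.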"}, "[4]": {"experiment": "Pharmacokinetic analysis of plasma AT7519 after first 1-h intravenous infusion", "format": "in vivo, human"}, "[5]": {"system": "advanced solid malignancies or non-Hodgkin's lymphoma", "experiment": "Anti-tumour activity", "format": "in vivo, human", "procedure,_shortened": "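Test compound given as a 1-h IV infusion on days 1, 4, 8 and 11 every 3 weeks, at 14.4–32.4 mg m−2. Radiological assessment was done after every two cycles. Response was graded by RECIST version 1.1. Treatment continued until progression, unacceptable toxicity or consent withdrawal.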"}, "[6]": {"system": "human cancer cell lines", "conditions": "in vitro studies; ref Squires et al, 2010; cited from earlier work"}, "[7]": {"system": "patients with refractory solid tumors", "conditions": "ref Mahadevan et al, 2011, cited from earlier work"}, "[8]": {"system": "patients with advanced refractory solid tumours or non-Hodgkin's lymphoma", "experiment": "Phase I dose escalation: safety, tolerability, DLT and adverse events", "format": "in vivo, human"}, "[9]": {"conditions": "1-h intravenous infusion, day 1 cycle 1, 29 patients"}, "[10]": {"conditions": "19 patients evaluable for efficacy"}, "[11]": {"conditions": "five consecutive days every 3 weeks"}}, "note": "“Also recorded” adds a separate entry of the source.", "data": [{"smiles": "O=C(NC1CCNCC1)c1n[nH]cc1NC(=O)c1c(Cl)cccc1Cl", "note": "[AT7519, N-(4-piperidinyl)-4-(2,6-dichlorobenzoylamino)-1H-pyrazole-3-carboxamide]", "values": [{"measurement": "IC50", "setting": "[1]", "value": 100, "unit": "nM"}, {"measurement": "changes in proliferating cell nuclear antigen, pNPM and Ki67", "setting": "[2]", "value": "no consistent changes"}, {"measurement": "patients with transient QTc increases", "setting": "[3]; among the 24 patients with baseline QTc ⩽450 ms", "value": 10, "unit": "patients"}, {"measurement": "QTc prolongation", "setting": "[3]; serial ECGs, 24-h ambulatory ECG in five patients at the RP2D level", "value": "no clinically significant QTc prolongations"}, {"measurement": "plasma clearance", "setting": "[4]; [9]", "value": "0.28±0.26", "unit": "l min^−1 m^−2"}, {"measurement": "volume of distribution", "setting": "[4]; [9]", "value": "289±218", "unit": "l m^−2"}, {"measurement": "dose dependence of Cmax and plasma exposures", "setting": "[4]; 14.4 to 32.4 mg m^−2", "value": "apparent dose proportional increase; also recorded: linear pharmacokinetics"}, {"measurement": "Cmax", "setting": "[4]; human, plasma, intravenous, 27 mg", "value": "591 ± 358", "unit": "ng/mL"}, {"measurement": "half-life", "setting": "[4]; human, plasma, iv", "value": "13.1 ± 4", "unit": "h"}, {"measurement": "complete or partial response", "setting": "[5]; [10]", "value": "no complete or partial response; also recorded: no partial response"}, {"measurement": "patients with progressive disease as best response", "setting": "[5]; [10]", "value": "nine"}, {"measurement": "duration of durable stable disease in one patient", "setting": "[5]; one patient with metastatic rectal cancer, 10 cycles", "value": 11.1, "unit": "months"}, {"measurement": "median duration of stable disease", "setting": "[5]; ten patients with stable disease", "value": 3.3, "unit": "months"}, {"measurement": "concentrations at which anti-cancer activities were observed", "setting": "[6]", "value": "above 100 ng ml^−1"}, {"measurement": "dose at which one patient death from QTc prolongation was reported", "setting": "[7]; [11]", "value": 34, "unit": "mg m^−2 per day"}, {"measurement": "minimal effective biological dose", "setting": "[7]; [11]", "value": 28.8, "unit": "mg m^−2 per day"}, {"measurement": "dose at which dose-limiting toxicity (DLT) was initially seen", "setting": "[7]; × 5 days", "value": 14.4, "unit": "mg m^−2 per day"}, {"measurement": "ALP elevation: No. of patients with AEs of any grade", "setting": "[8]; 14.4 mg m^−2 (n=5)", "value": "3 No. of patients"}, {"measurement": "AST elevation: No. of patients with AEs of any grade", "setting": "[8]; 14.4 mg m^−2 (n=5)", "value": "2 No. of patients"}, {"measurement": "Anaemia: No. of patients with AEs of any grade", "setting": "[8]; 14.4 mg m^−2 (n=5)", "value": "5 No. of patients"}, {"measurement": "Anorexia: No. of patients with AEs of any grade", "setting": "[8]; 14.4 mg m^−2 (n=5)", "value": "0 No. of patients"}, {"measurement": "Creatinine elevation: No. of patients with AEs of any grade", "setting": "[8]; 14.4 mg m^−2 (n=5)", "value": "1 No. of patients"}, {"measurement": "Diarrhoea: No. of patients with AEs of any grade", "setting": "[8]; 14.4 mg m^−2 (n=5)", "value": "0 No. of patients"}, {"measurement": "Fatigue: No. of patients with AEs of any grade", "setting": "[8]; 14.4 mg m^−2 (n=5)", "value": "0 No. of patients"}, {"measurement": "Hyperglycaemia (random): No. of patients with AEs of any grade", "setting": "[8]; 14.4 mg m^−2 (n=5)", "value": "0 No. of patients"}, {"measurement": "Infection without neutropenia: No. of patients with AEs of any grade", "setting": "[8]; 14.4 mg m^−2 (n=5)", "value": "0 No. of patients"}, {"measurement": "Lymphopenia: No. of patients with AEs of any grade", "setting": "[8]; 14.4 mg m^−2 (n=5)", "value": "4 No. of patients"}, {"measurement": "Mucositis: No. of patients with AEs of any grade", "setting": "[8]; 14.4 mg m^−2 (n=5)", "value": "0 No. of patients"}, {"measurement": "Nausea: No. of patients with AEs of any grade", "setting": "[8]; 14.4 mg m^−2 (n=5)", "value": "1 No. of patients"}, {"measurement": "Neutropenia: No. of patients with AEs of any grade", "setting": "[8]; 14.4 mg m^−2 (n=5)", "value": "0 No. of patients"}, {"measurement": "Thrombocytopenia: No. of patients with AEs of any grade", "setting": "[8]; 14.4 mg m^−2 (n=5)", "value": "0 No. of patients"}, {"measurement": "Vomiting: No. of patients with AEs of any grade", "setting": "[8]; 14.4 mg m^−2 (n=5)", "value": "1 No. of patients"}, {"measurement": "ALP elevation: No. of patients with AEs of any grade", "setting": "[8]; 21.6 mg m^−2 (n=7)", "value": "5 No. of patients"}, {"measurement": "AST elevation: No. of patients with AEs of any grade", "setting": "[8]; 21.6 mg m^−2 (n=7)", "value": "2 No. of patients"}, {"measurement": "Anaemia: No. of patients with AEs of any grade", "setting": "[8]; 21.6 mg m^−2 (n=7)", "value": "6 No. of patients"}, {"measurement": "Anorexia: No. of patients with AEs of any grade", "setting": "[8]; 21.6 mg m^−2 (n=7)", "value": "1 No. of patients"}, {"measurement": "Creatinine elevation: No. of patients with AEs of any grade", "setting": "[8]; 21.6 mg m^−2 (n=7)", "value": "1 No. of patients"}, {"measurement": "Diarrhoea: No. of patients with AEs of any grade", "setting": "[8]; 21.6 mg m^−2 (n=7)", "value": "2 No. of patients"}, {"measurement": "Fatigue: No. of patients with AEs of any grade", "setting": "[8]; 21.6 mg m^−2 (n=7)", "value": "4 No. of patients"}, {"measurement": "Hyperglycaemia (random): No. of patients with AEs of any grade", "setting": "[8]; 21.6 mg m^−2 (n=7)", "value": "1 No. of patients"}, {"measurement": "Infection without neutropenia: No. of patients with AEs of any grade", "setting": "[8]; 21.6 mg m^−2 (n=7)", "value": "1 No. of patients"}, {"measurement": "Lymphopenia: No. of patients with AEs of any grade", "setting": "[8]; 21.6 mg m^−2 (n=7)", "value": "5 No. of patients"}, {"measurement": "Mucositis: No. of patients with AEs of any grade", "setting": "[8]; 21.6 mg m^−2 (n=7)", "value": "3 No. of patients"}, {"measurement": "Nausea: No. of patients with AEs of any grade", "setting": "[8]; 21.6 mg m^−2 (n=7)", "value": "2 No. of patients"}, {"measurement": "Neutropenia: No. of patients with AEs of any grade", "setting": "[8]; 21.6 mg m^−2 (n=7)", "value": "0 No. of patients"}, {"measurement": "Thrombocytopenia: No. of patients with AEs of any grade", "setting": "[8]; 21.6 mg m^−2 (n=7)", "value": "1 No. of patients"}, {"measurement": "Vomiting: No. of patients with AEs of any grade", "setting": "[8]; 21.6 mg m^−2 (n=7)", "value": "1 No. of patients"}, {"measurement": "ALP elevation: No. of patients with AEs of any grade", "setting": "[8]; 27.0 mg m^−2 (n=15)", "value": "7 No. of patients"}, {"measurement": "AST elevation: No. of patients with AEs of any grade", "setting": "[8]; 27.0 mg m^−2 (n=15)", "value": "9 No. of patients"}, {"measurement": "Anaemia: No. of patients with AEs of any grade", "setting": "[8]; 27.0 mg m^−2 (n=15)", "value": "12 No. of patients"}, {"measurement": "Anorexia: No. of patients with AEs of any grade", "setting": "[8]; 27.0 mg m^−2 (n=15)", "value": "2 No. of patients"}, {"measurement": "Creatinine elevation: No. of patients with AEs of any grade", "setting": "[8]; 27.0 mg m^−2 (n=15)", "value": "1 No. of patients"}, {"measurement": "Diarrhoea: No. of patients with AEs of any grade", "setting": "[8]; 27.0 mg m^−2 (n=15)", "value": "3 No. of patients"}, {"measurement": "Fatigue: No. of patients with AEs of any grade", "setting": "[8]; 27.0 mg m^−2 (n=15)", "value": "10 No. of patients"}, {"measurement": "Hyperglycaemia (random): No. of patients with AEs of any grade", "setting": "[8]; 27.0 mg m^−2 (n=15)", "value": "9 No. of patients"}, {"measurement": "Infection without neutropenia: No. of patients with AEs of any grade", "setting": "[8]; 27.0 mg m^−2 (n=15)", "value": "3 No. of patients"}, {"measurement": "Lymphopenia: No. of patients with AEs of any grade", "setting": "[8]; 27.0 mg m^−2 (n=15)", "value": "13 No. of patients"}, {"measurement": "Mucositis: No. of patients with AEs of any grade", "setting": "[8]; 27.0 mg m^−2 (n=15)", "value": "11 No. of patients"}, {"measurement": "Nausea: No. of patients with AEs of any grade", "setting": "[8]; 27.0 mg m^−2 (n=15)", "value": "6 No. of patients"}, {"measurement": "Neutropenia: No. of patients with AEs of any grade", "setting": "[8]; 27.0 mg m^−2 (n=15)", "value": "4 No. of patients"}]}]}
